By solubility is commonly meant the concentration that dissolves in the medium under given conditions. Usually EC50 stands for the concentration at which the effect is half-maximal.

≈ marks a conversion by molar mass, not a printed value.

Data set [1] relates to Mus musculus. The data set can be described thus: Reduction in CCL4 gene expression in lungs of C57BL/6 mouse infected with Influenza A virus (A/Puerto Rico/8/1934(H1N1)) at 10 mg/kg, ip starting on the same day as infection and continued daily until day 3 postinfection by real-time PCR analysis. In kind it is functional. Details: scale not given: the % may be the effect or the level left. In a few lines:
(§1)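 Female C57BL/6 mice, 6–8 weeks old, infected intranasally with PR8 and given 10 mg/kg in saline by ip injection. On day 3 p.i., lungs were homogenized in Ribozol. 500 ng RNA was reverse-transcribed and run in SYBR green qPCR. Fold change versus uninfected mice was calculated by 2ΔΔCt with 18S normalization. Means ± SD from three experiments, 3–4 mice per group.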
A general note: In qPCR the cycle at which signal appears reflects the starting amount.

The nature of data set [2]: Solubility in pH 7.4 PBS sonicated for 5 mins followed by incubation at room temperature for 30 mins. Format: physicochemical. In a few lines:
(§2)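 Solid suspended in PBS pH 7.4 at the stated amount and volume, sonicated 5 min, held 30 min at room temperature, then diluted 1:1 stepwise until a clear solution. Solubility judged by visual inspection as partial or soluble.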

Data set [3] in a line: Stability of the compound in pH 7.4 phosphate buffer solution at 4 degC incubated for 16 days. Format: physicochemical.
Data set [4] is described as follows: Drug metabolism in C57BL/6 mouse plasma assessed as half life for isoliquiritigenin formation by UPLC analysis. In kind it is ADME, cell-free. The essentials: (§3)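 Mouse plasma (cardiac puncture, heparin, spun 2000g 10 min 4 °C) or lung homogenate in 0.9% saline (spun 400g 5 min), n = 3 mice, stored −80 °C. 27 μL matrix plus 5 μL of 1 mM prodrug in PBS pH 7.4, 37 °C; lung 5–20 min, plasma 40–240 min. Stopped with CH3CN, centrifuged, UPLC at 360 nm with Fmoc-glycine reference; remaining fraction from prodrug/parent AUC ratio.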

The nature of data set [5]: Solubility in pH 7.4 PBS at 3.83 mg in 400 ul solution sonicated for 5 mins followed by incubation at room temperature for 30 mins. Format: physicochemical. The essentials:
as §2

The nature of data set [6]: Stability in pH 7.4 PBS buffer at 37 degC incubated for 24 hrs by UPLC analysis. The settings on record: pH 7.4, 24 h. Format: physicochemical.
A short description of data set [7]: Stability of the compound in pH 7.4 phosphate buffer solution at -20 degC incubated for 16 days. In kind it is physicochemical.
Data set [8] in a line: Drug metabolism in C57BL/6 mouse lung extracts assessed as half life for isoliquiritigenin formation by UPLC analysis. Format: ADME, tissue-based. In a few lines: as §3
A short description of data set [9]: Stability of the compound in amophous solid form at ambient temperature incubated for 16 days. In kind it is physicochemical. The settings on record: 384 h.
A short description of data set [10]: Solubility in pH 7.4 PBS at 3.83 mg in 100 ul solution sonicated for 5 mins followed by incubation at room temperature for 30 mins. Format: physicochemical. The essentials:
as §2

Data set [11] is described as follows: Solubility in pH 7.4 PBS at 3.83 mg in 200 ul solution sonicated for 5 mins followed by incubation at room temperature for 30 mins. In kind it is physicochemical. In a few lines:
as §2

Data set [12] in a line: Stability of the compound in amophous solid form at -20 degC incubated for 16 days. Format: physicochemical.
Data set [13] has as its system Mus musculus. The data set can be described thus: Reduction in IL6 gene expression in lungs of C57BL/6 mouse infected with Influenza A virus (A/Puerto Rico/8/1934(H1N1)) at 10 mg/kg, ip starting on the same day as infection and continued daily until day 3 postinfection by real-time PCR analysis. Also on record: scale not given: the % may be the effect or the level left. Format: functional. The essentials: as §1

Data set [14] in a line: Solubility in pH 7.4 PBS at 0.5 mg in 8 ul solution sonicated for 5 mins followed by incubation at room temperature for 30 mins. Format: physicochemical. In a few lines:
as §2

Data set [15] in a line: Solubility in pH 7.4 PBS at 0.5 mg in 64 ul solution sonicated for 5 mins followed by incubation at room temperature for 30 mins. Format: physicochemical. In a few lines:
as §2

A short description of data set [16]: Solubility in pH 7.4 PBS at 0.5 mg in 4 ul solution sonicated for 5 mins followed by incubation at room temperature for 30 mins. In kind it is physicochemical. In a few lines: as §2
The nature of data set [17]: Solubility in pH 7.4 PBS at 0.5 mg in 128 ul solution sonicated for 5 mins followed by incubation at room temperature for 30 mins. Format: physicochemical. The essentials: as §2
The nature of data set [18]: Solubility in pH 7.4 PBS at 0.5 mg in 16 ul solution sonicated for 5 mins followed by incubation at room temperature for 30 mins. Format: physicochemical. The essentials:
as §2

Data set [19] is described as follows: Solubility in pH 7.4 PBS at 0.5 mg in 2 ul solution sonicated for 5 mins followed by incubation at room temperature for 30 mins. In kind it is physicochemical. The essentials:
as §2

Another data set deals with Influenza A virus. The data set can be described thus: Antiviral activity against Influenza A virus (A/Puerto Rico/8/1934(H1N1)) infected in MDCK cells infected with supernatants from virus-infected human Calu3 cells treated with compound for 2 days assessed as reduction in viral replication by crystal violet staining based viral plaque assay. In kind it is functional, organism-based. The settings on record: 48 h.

A short description of data set [20]: Solubility in pH 7.4 PBS at 0.5 mg in 32 ul solution sonicated for 5 mins followed by incubation at room temperature for 30 mins. In kind it is physicochemical. In a few lines:
as §2

The mark [21] stands for this setting: phosphate buffer solution, pH 7.4, read-out: Stability.

On to `N.O=C(/C=C/c1ccc(OCOP(=O)(O)O)cc1)c1ccc(O)cc1O`, for which the Activity is on record as 62.5% with Mus musculus [1] and 80% with Mus musculus [13]. For the same compound, the solubility at 0.5 h in [2] came out at 25 mM; in [5], 25 mM; in data set [10] it was 100 mM; in data set [11], 50 mM. Moreover, the Stability result in data set [3] (buffer, pH 7.4, 384 h) is listed as “Stable”; in data set [6], “Stable”; in data set [7] (buffer, pH 7.4, 384 h), “Stable”; in data set [9] it was 2 weeks; in data set [12] (384 h), 6 months. Besides, the t1/2 turned out to be 100 min in data set [4] and 10.8 min in [8].
On to `O=C(/C=C/c1ccc(OCOP(=O)(O)O)cc1)c1ccc(O)cc1O`, for which the remaining at 384 h in data set [3] (setting [21]) stood at 60%; in data set [7] (setting [21]), 80%; in data set [12] (amorphous solid form, read-out: Stability), 80%.
As for `O=C(/C=C/c1ccc(O)cc1)c1ccc(O)cc1O` [ISOLIQUIRITIGENIN], the solubility at 0.5 h in [2] was 0.0153 mM (≈ 0.00392 mg/mL); in data set [14], 250 mM (≈ 64.1 mg/mL); in [15], 31.2 mM (≈ 8 mg/mL); in data set [16], 500 mM (≈ 128 mg/mL); in data set [17], 15.3 mM (≈ 3.92 mg/mL); in [18], 125 mM (≈ 32 mg/mL). Further, the solubility at 0.5 h in data set [19] is 1000 mM (≈ 256 mg/mL); in data set [20], 62.5 mM (≈ 16 mg/mL). Further, the Stability entry in [6] and in data set [8] was “Stable” throughout. Also, the EC50 in the data set on Influenza A virus is 24.7 µM.

The record behind these values is ChEMBL document CHEMBL4270484, “Synthesis and Characterization of a Phosphate Prodrug of Isoliquiritigenin” (J Nat Prod, 2017).
